Here are results for three compounds from ChEMBL document CHEMBL1255370, “Activity of pradofloxacin against Porphyromonas and Prevotella spp. Implicated in periodontal disease in dogs: susceptibility test data from a European multicenter study” (2008).

The subject of one experiment is Porphyromonas. Briefly: Antimicrobial activity against Porphyromonas isolated from canine periodontal pockets after 48 hrs by agar dilution method. The format is functional. An outline of the steps: (§1)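 Isolates came from canine periodontal pockets (2004–2006, six countries; dogs without antimicrobials for ≥4 weeks), cultured anaerobically at 35 ± 1°C and identified by Biolog. MICs were found by CLSI M11-A6 agar dilution on brucella blood agar with hemin and vitamin K, using a multipoint inoculator under strict anaerobiosis for up to 48 h. QC strains were B. fragilis ATCC 25285 and E. lentum ATCC 43055.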
For orientation: In agar dilution the substance is mixed into plates at graded concentrations.

Another experiment has as its system Prevotella corporis. Nature of the experiment: Antimicrobial activity against Prevotella corporis isolated from canine periodontal pockets after 48 hrs by agar dilution method. The class given is functional. An outline of the steps:
as §1

The test system of another experiment is Hoylesella loescheii. Nature of the experiment: Antimicrobial activity against Prevotella loescheii isolated from canine periodontal pockets after 48 hrs by agar dilution method. The class given is functional. In a few lines:
as §1

Experiment [1] concerns Bacteroides zoogleoformans. Nature of the experiment: Antimicrobial activity against Bacteroides zoogleoformans isolated from canine periodontal pockets after 48 hrs by agar dilution method. The format is functional. In a few lines:
as §1

The next experiment deals with Prevotella intermedia. Briefly: Antimicrobial activity against Prevotella intermedia isolated from canine periodontal pockets after 48 hrs by agar dilution method. The class given is functional. An outline of the steps:
as §1

Experiment [2] concerns Porphyromonas macacae. Nature of the experiment: Antimicrobial activity against Porphyromonas macacae isolated from canine periodontal pockets after 48 hrs by agar dilution method. The format is functional. An outline of the steps:
as §1

For a further experiment, the system named is Prevotella oulorum. Briefly: Antimicrobial activity against Prevotella oulorum isolated from canine periodontal pockets after 48 hrs by agar dilution method. The class given is functional. The following applies: Segatella oulorum. In a few lines: as §1
For experiment [3], the system named is Porphyromonas circumdentaria. Nature of the experiment: Antimicrobial activity against Porphyromonas circumdentaria isolated from canine periodontal pockets after 48 hrs by agar dilution method. The format is functional. An outline of the steps: as §1
In experiment [4] the test system is Bacteroides heparinolyticus. Briefly: Antimicrobial activity against Bacteroides heparinolyticus isolated from canine periodontal pockets after 48 hrs by agar dilution method. The format is functional. The following applies: Prevotella heparinolytica. An outline of the steps:
as §1

A further experiment deals with Prevotella nigrescens. Nature of the experiment: Antimicrobial activity against Prevotella nigrescens isolated from canine periodontal pockets after 48 hrs by agar dilution method. The format is functional. In a few lines: as §1
For experiment [5], the system named is Porphyromonas asaccharolytica. Nature of the experiment: Antimicrobial activity against Porphyromonas asaccharolyticus isolated from canine periodontal pockets after 48 hrs by agar dilution method. The format is functional. An outline of the steps: as §1
In another experiment the test system is Hoylesella oralis. Nature of the experiment: Antimicrobial activity against Prevotella oralis isolated from canine periodontal pockets after 48 hrs by agar dilution method. The class given is functional. An outline of the steps: as §1
The test system of a further experiment is Prevotella disiens. Nature of the experiment: Antimicrobial activity against Prevotella disiens isolated from canine periodontal pockets after 48 hrs by agar dilution method. The class given is functional. In a few lines: as §1
A further experiment deals with Porphyromonas levii. Nature of the experiment: Antimicrobial activity against Porphyromonas levii isolated from canine periodontal pockets after 48 hrs by agar dilution method. The class given is functional. In a few lines:
as §1

The next experiment relates to Prevotella buccae. Nature of the experiment: Antimicrobial activity against Prevotella buccae isolated from canine periodontal pockets after 48 hrs by agar dilution method. The class given is functional. The settings on record: Segatella buccae. In a few lines:
as §1

A further experiment deals with Prevotella denticola. Briefly: Antimicrobial activity against Prevotella denticola isolated from canine periodontal pockets after 48 hrs by agar dilution method. The class given is functional. In a few lines:
as §1

The subject of experiment [6] is Porphyromonas macacae. Briefly: Antimicrobial activity against Porphyromonas salivosa isolated from canine periodontal pockets after 48 hrs by agar dilution method. The format is functional. An outline of the steps:
as §1

For the next experiment, the system named is Prevotella oris. Nature of the experiment: Antimicrobial activity against Prevotella oris isolated from canine periodontal pockets after 48 hrs by agar dilution method. The class given is functional. The settings on record: Segatella oris. In a few lines:
as §1

In a further experiment the test system is Prevotella sp. Briefly: Antimicrobial activity against Prevotella sp. isolated from canine periodontal pockets after 48 hrs by agar dilution method. The format is functional. An outline of the steps:
as §1

A further experiment has as its system Porphyromonas gingivalis. Briefly: Antimicrobial activity against Porphyromonas gingivalis isolated from canine periodontal pockets after 48 hrs by agar dilution method.

Values after ≈ are worked out from the molar mass of the structure shown. A value given as a limit tells only on which side of the number the result lay.

As usually defined, the MIC90 is an inhibitory concentration at the 90% level, which refers to growth in some studies and to a panel of isolates in others. Lower therefore signals higher susceptibility. In turn, `NC1CCN(c2c(F)cc3c(=O)c(C(=O)O)cn(C4CC4)c3c2Cl)C1` (configuration not stated) [CLINAFLOXACIN] yielded an MIC90 against Porphyromonas of 0.125 µg/mL (≈ 0.342 µM).
A word on the MIC50: it is an inhibitory concentration at the 50% level, which refers to growth in some studies and to a panel of isolates in others. By MIC is commonly meant the least concentration at which growth counts as inhibited. Read a low MIC as greater potency. As for `Cc1ncc([N+](=O)[O-])n1CCO` [METRONIDAZOLE], the MIC50 with Prevotella corporis is 0.062 µg/mL (≈ 0.362 µM); in the experiment with Prevotella intermedia, at most 0.016 µg/mL; against Porphyromonas macacae [2], 0.125 µg/mL (≈ 0.73 µM); in [3] it was 0.125 µg/mL (≈ 0.73 µM); in [4], 0.25 µg/mL (≈ 1.46 µM); in the experiment on Prevotella nigrescens, 0.125 µg/mL (≈ 0.73 µM). Besides, the MIC50 in experiment [5] came to 0.031 µg/mL (≈ 0.181 µM); against Hoylesella oralis it was 0.25 µg/mL (≈ 1.46 µM); against Prevotella disiens it was 0.062 µg/mL (≈ 0.362 µM); in the experiment on Porphyromonas levii, 0.062 µg/mL (≈ 0.362 µM); with Prevotella denticola it was 0.125 µg/mL (≈ 0.73 µM); against Porphyromonas macacae [6] it was 0.25 µg/mL (≈ 1.46 µM). Further, the values for the MIC50 in the experiment with Prevotella oris, against Prevotella sp. and in the experiment with Porphyromonas gingivalis were 0.5 µg/mL (≈ 2.92 µM), 0.25 µg/mL (≈ 1.46 µM) and 0.062 µg/mL (≈ 0.362 µM), respectively. Besides, the MIC90 is 0.25 µg/mL (≈ 1.46 µM) against Prevotella corporis; 0.25 µg/mL (≈ 1.46 µM) with Porphyromonas macacae [2]; 0.25 µg/mL (≈ 1.46 µM) in [3]; 0.5 µg/mL (≈ 2.92 µM) in [4]; 0.5 µg/mL (≈ 2.92 µM) against Prevotella nigrescens; 0.125 µg/mL (≈ 0.73 µM) in experiment [5]. For the same compound, the MIC90 with Porphyromonas levii turned out to be 0.125 µg/mL (≈ 0.73 µM); with Porphyromonas macacae [6], 0.5 µg/mL (≈ 2.92 µM); against Prevotella sp., 0.5 µg/mL (≈ 2.92 µM); against Porphyromonas gingivalis it was 0.25 µg/mL (≈ 1.46 µM). The MIC with Hoylesella loescheii was 0.062 µg/mL (≈ 0.362 µM); in experiment [1], 0.125 µg/mL (≈ 0.73 µM); with Prevotella intermedia, at most 0.016 µg/mL; in the experiment with Prevotella oulorum it was 0.25 µg/mL (≈ 1.46 µM); in the experiment on Prevotella buccae it was 0.5 µg/mL (≈ 2.92 µM).
As for `N#Cc1c(N2C[C@@H]3CCCN[C@@H]3C2)c(F)cc2c(=O)c(C(=O)O)cn(C3CC3)c12` [PRADOFLOXACIN], the MIC50 in the experiment with Prevotella corporis was found to be 0.062 µg/mL (≈ 0.156 µM); in the experiment on Prevotella intermedia it was 0.031 µg/mL (≈ 0.0782 µM); in the experiment with Porphyromonas macacae [2] it was 0.062 µg/mL (≈ 0.156 µM); in [3] it was 0.062 µg/mL (≈ 0.156 µM); in experiment [4] it was 0.062 µg/mL (≈ 0.156 µM); against Prevotella nigrescens it was 0.062 µg/mL (≈ 0.156 µM). Besides, the MIC50 turned out to be 0.062 µg/mL (≈ 0.156 µM) in experiment [5]; 0.062 µg/mL (≈ 0.156 µM) in the experiment with Hoylesella oralis; 0.062 µg/mL (≈ 0.156 µM) in the experiment with Prevotella disiens; 0.062 µg/mL (≈ 0.156 µM) in the experiment on Porphyromonas levii; 0.062 µg/mL (≈ 0.156 µM) against Prevotella denticola; 0.125 µg/mL (≈ 0.315 µM) in the experiment on Porphyromonas macacae [6]. Also, the MIC50 against Prevotella oris amounted to 0.062 µg/mL (≈ 0.156 µM); against Prevotella sp., 0.062 µg/mL (≈ 0.156 µM); in the experiment on Porphyromonas gingivalis it was 0.031 µg/mL (≈ 0.0782 µM). For the same compound, the MIC90 against Prevotella corporis is 0.125 µg/mL (≈ 0.315 µM); in the experiment with Porphyromonas macacae [2], 0.125 µg/mL (≈ 0.315 µM); in experiment [3] it was 0.25 µg/mL (≈ 0.631 µM); in [4], 0.25 µg/mL (≈ 0.631 µM); against Prevotella nigrescens it was 0.25 µg/mL (≈ 0.631 µM); in experiment [5] it was 0.062 µg/mL (≈ 0.156 µM). Also, the MIC90 came to 0.125 µg/mL (≈ 0.315 µM) with Porphyromonas levii, 0.125 µg/mL (≈ 0.315 µM) against Porphyromonas macacae [6], 0.25 µg/mL (≈ 0.631 µM) against Prevotella sp. and 0.125 µg/mL (≈ 0.315 µM) against Porphyromonas gingivalis. Besides, the MIC against Hoylesella loescheii was 0.062 µg/mL (≈ 0.156 µM); in experiment [1] it was 0.125 µg/mL (≈ 0.315 µM); in the experiment with Prevotella oulorum, 0.031 µg/mL (≈ 0.0782 µM); in the experiment with Hoylesella oralis, 0.062 µg/mL (≈ 0.156 µM); in the experiment with Prevotella buccae, 0.25 µg/mL (≈ 0.631 µM); against Prevotella denticola it was 0.062 µg/mL (≈ 0.156 µM).
